Assay [1] relates to Mycobacterium tuberculosis. The experiment in a line: Antimicrobial activity against Mycobacterium tuberculosis H37Rv incubated for 24 hrs and measured by MTT assay. Type of assay: functional. The procedure, abridged:
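Pellicle-grown Mtb bacilli were vortexed with glass beads, clumps removed by slow spin, and set to A600 0.1 in 7H9/0.2% glycerol. 2 µL compound in DMSO (1 mM, or 2-fold serial dilutions) went into 100 µL broth with 100 µL bacteria. Plates ran 6 d at 37 °C, then MTT (1 mg/mL) for 24 h, SDS solubilisation and A570. MIC was the lowest concentration inhibiting growth versus the untreated control.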

In assay [2] the target is T1, Long-chain-fatty-acid--AMP ligase FadD32 (Mycobacterium tuberculosis (strain ATCC 25618 / H37Rv)) (UniProt O53580).
T1 sequence (whole entry): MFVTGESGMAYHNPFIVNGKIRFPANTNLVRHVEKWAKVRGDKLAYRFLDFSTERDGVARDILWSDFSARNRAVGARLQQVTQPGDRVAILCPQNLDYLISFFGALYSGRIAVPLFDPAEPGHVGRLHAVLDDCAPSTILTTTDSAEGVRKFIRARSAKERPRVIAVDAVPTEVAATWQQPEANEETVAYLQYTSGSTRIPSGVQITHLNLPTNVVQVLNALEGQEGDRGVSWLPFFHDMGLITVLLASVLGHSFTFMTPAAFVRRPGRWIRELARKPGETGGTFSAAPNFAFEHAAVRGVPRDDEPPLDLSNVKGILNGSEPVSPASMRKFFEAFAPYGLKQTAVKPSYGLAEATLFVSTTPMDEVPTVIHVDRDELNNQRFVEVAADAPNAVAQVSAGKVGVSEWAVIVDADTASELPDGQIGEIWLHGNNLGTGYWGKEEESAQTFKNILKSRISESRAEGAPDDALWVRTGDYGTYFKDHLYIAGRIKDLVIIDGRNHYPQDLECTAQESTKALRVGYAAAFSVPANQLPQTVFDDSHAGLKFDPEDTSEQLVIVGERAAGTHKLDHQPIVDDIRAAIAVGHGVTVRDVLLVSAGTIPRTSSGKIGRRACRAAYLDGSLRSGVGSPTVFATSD
The experiment in a line: Binding affinity to Mycobacterium tuberculosis FAAL32 assessed as change in melting temperature at 5 uM by NanoDSF assay. The procedure, abridged: (§1)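 nanoDSF used 0.5 µM purified FAAL32 with ligand at 0.5–10 µM in 50 mM HEPES pH 7.5, 500 mM NaCl, 5% DMSO. Samples sat 5 min at RT, then were heated 20–70 °C at 1 °C/min. Tm came from the F350/F330 fluorescence ratio; the DMSO-only protein was the reference.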

Assay [3] concerns the target T2, Long-chain-fatty-acid--AMP ligase FadD32 (Mycobacterium tuberculosis (strain ATCC 25618 / H37Rv), UniProt O53580).
T2 sequence (O53580 whole entry): T1 sequence (whole entry)
In words: Inhibition of Mycobacterium tuberculosis FAAL32 using AMPC12 as substrate incubated for 50 mins and measured by spectrophotometric assay. The method in brief:
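Purified Mtb FAAL32 was run with lauric acid and ATP in HEPES pH 7.5, MgCl2, DTT and detergent. Pyrophosphatase coupling converted released PPi to Pi, read after 50 min as A630 with a phosphate colour reagent against a Pi calibration curve. Compounds (final 0.5–66 µM, DMSO) were added before the enzyme. IC50 came from a sigmoidal fit of percent inhibition.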

Assay [4] deals with T1, Long-chain-fatty-acid--AMP ligase FadD32 (Mycobacterium tuberculosis (strain ATCC 25618 / H37Rv)). The experiment in a line: Binding affinity to Mycobacterium tuberculosis FAAL32 assessed as change in melting temperature at 2.5 uM by NanoDSF assay. The procedure, abridged: as §1
(In general: DSF heats the sample and reads unfolding from a dye or from intrinsic fluorescence.)

pIC50: −log10 of the molar value. ≈ marks a conversion by molar mass, not a printed value. Counter-ions that a name gives are not always drawn. Bounds are passed on as bounds.

Usually MIC stands for the lowest concentration found to suppress growth. Usually ΔTm stands for the shift of the melting midpoint relative to a reference. A word on the pIC50: it is the IC50 on a negative log10 scale, so that one unit is a factor of ten. High values mean a small IC50, low ones a large IC50.

On to `CC(=O)Oc1ccccc1C(=O)Nc1ncc([N+](=O)[O-])s1` [NITAZOXANIDE], for which, in assay [1], the MIC amounted to 10 µM (≈ 3.07 µg/mL). Same read-out and setting: with `Clc1ccc(COC(Cn2ccnc2)c2ccc(Cl)cc2Cl)c(Cl)c1` (stereo unspecified) [MICONAZOLE] the figure was over 1 µM. On to `Oc1c(Cl)cc(Cl)c(Cl)c1Cc1c(O)c(Cl)cc(Cl)c1Cl` [HEXACHLOROPHENE], for which, in assay [1], the MIC was determined as 0.08 µM (≈ 0.0326 µg/mL).

Take `CCCCC(CC)CNC(=N)NC(=N)NCCCCCCNC(=N)NC(=N)NCC(CC)CCCC` (stereo unspecified) [ALEXIDINE DIHYDROCHLORIDE]: in assay [1], the MIC was over 1 µM. Same read-out and setting: with `NNC(=O)c1ccncc1` [ISONIAZID] the figure was 0.6 µM (≈ 0.0823 µg/mL); with `O=C(O)c1cn(C2CC2)c2cc(N3CCNCC3)c(F)cc2c1=O` [CIPROFLOXACIN], 1.25 µM (≈ 0.414 µg/mL). In turn, `CCCCCCCCCCCCCCCC[N+](C)(C)CCN(Cc1ccc(OC)cc1)c1ncccn1` [THONZONIUM BROMIDE] gave a minimal inhibitory concentration (MIC) in assay [1] of over 1 µM. `Cc1cc(C(C#N)c2ccc(Cl)cc2)c(Cl)cc1NC(=O)c1cc(I)cc(I)c1O` (stereo unspecified) [CLOSANTEL]: the ΔTm in assay [2] amounted to 2.7 °C. The MIC in assay [1] turned out to be 0.08 µM (≈ 0.053 µg/mL). In assay [3], the pIC50 is 5.11.

In assay [1], `O=C(Nc1ccc(Oc2ccc(Cl)cc2)c(Cl)c1)c1cc(I)cc(I)c1O` [RAFOXANIDE] came in with an MIC of 0.08 µM (≈ 0.0501 µg/mL). Also, the ΔTm in assay [4] is 2.7 °C.

In assay [1], VERTEPORFIN displayed an MIC of over 1 µM. On the same count and under the same terms, to `O=C(Nc1ccc([N+](=O)[O-])cc1Cl)c1cc(Cl)ccc1O` [NICLOSAMIDE] belongs under 0.4 µM. `O=C(Nc1cc(Cl)cc(Cl)c1O)c1c(O)c(Cl)cc(Cl)c1Cl` [OXYCLOZANIDE]: in assay [1], the MIC was found to be 0.32 µM (≈ 0.128 µg/mL). Same read-out and setting: with `CC(C)(O)c1ccccc1CC[C@@H](SCC1(CC(=O)O)CC1)c1cccc(/C=C/c2ccc3ccc(Cl)cc3n2)c1` [MONTELUKAST] the figure was over 1 µM.
